In ChEMBL document CHEMBL1123989, “Effects of addition of a 2-methyl group to ethyl nipecotates (beta-meperidines) on receptor affinities and opiate agonist/antagonist activities” (J Med Chem, 1988):
Activity calls are given as the source filed them.

Assays:
[1] = target: Delta-type opioid receptor (Rattus norvegicus, UniProt P33533); test: Binding affinity at Opioid receptor delta 1 in rat brain membrane was determined by using curve -fitting LIGAND([3H]DHM, [3H]DADL, [3H]DSLET, [3H]EKC); assay type: cell membranes
In short: (§1)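 Rat brain membranes in Tris pH 7.7, preincubated 1 h at 37 °C to strip endogenous opioids. 12 mg tissue per tube with tritiated ligand plus competitor, 1 h at 25 °C, then filtered. Nonspecific binding defined with 1.0 μM unlabeled form of the tracer. Each curve run twice at two tracer concentrations. Affinities from simultaneous LIGAND curve-fitting.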

Mus musculus [2] = test: Antagonistic activity to show narcotic effect induced by subcutaneous administration of 21.08 umol/kg of morphine in mouse tail-flick test; assay type: functional
In short: (§2)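 Male Swiss-Webster mice. Tail-flick latency read at 10, 20, 30, 45 and 60 min. % antagonism = 100 − (% agonism with morphine)/0.80, taken at peak effect. AD50 with 95% CL by Litchfield–Wilcoxon from the log-dose plot.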

Mus musculus [3] = test: Effective dose to show narcotic analgesic activity was evaluated in mouse tail-flick test when administered subcutaneously; assay type: functional; details: sc
In short: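 Male Swiss-Webster mice (21-28 g), pretested twice; heat lamp set for a 2-4 s baseline flick with a 6.5 s cut-off. Three doses, 10 mice/dose, given sc. Latency read at 10-60 min. % of maximum possible increase taken at peak effect. ED50 with 95% CL from a log-dose probit plot (Litchfield–Wilcoxon).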

Mu-type opioid receptor = Mu-type opioid receptor (Rattus norvegicus, UniProt P33535); test: Binding affinity at Opioid receptor mu 1 in rat brain membrane was determined by using curve-fitting ligands ([3H]DHM, [3H]DADL, [3H]DSLET, [3H]EKC); assay type: cell membranes; in short: as §1
[4] = target: Kappa-type opioid receptor (Cavia porcellus, UniProt P41144); test: Binding affinity at Opioid receptor kappa 1 in guinea pig brain membrane determined by using [3H]U-69593 as radioligand; assay type: cell membranes
In short: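 Guinea pig brain membranes prepared as for the rat assay (Tris pH 7.7, 1 h 37 °C preincubation). Displacement of [3H]U69,593 over 1 h at 25 °C, then filtered. Nonspecific binding with 1.0 μM unlabeled U69,593. Curves repeated twice at two tracer concentrations. Values by LIGAND analysis.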

Mus musculus [5] = test: Antagonistic activity to show narcotic effect induced by subcutaneous administration of 21.08 umol/Kg of morphine in mouse tail-flick test; NA=No antagonism; assay type: functional, organism-based; in short: as §2

Delta-type opioid receptor, sequence (P33533 whole entry): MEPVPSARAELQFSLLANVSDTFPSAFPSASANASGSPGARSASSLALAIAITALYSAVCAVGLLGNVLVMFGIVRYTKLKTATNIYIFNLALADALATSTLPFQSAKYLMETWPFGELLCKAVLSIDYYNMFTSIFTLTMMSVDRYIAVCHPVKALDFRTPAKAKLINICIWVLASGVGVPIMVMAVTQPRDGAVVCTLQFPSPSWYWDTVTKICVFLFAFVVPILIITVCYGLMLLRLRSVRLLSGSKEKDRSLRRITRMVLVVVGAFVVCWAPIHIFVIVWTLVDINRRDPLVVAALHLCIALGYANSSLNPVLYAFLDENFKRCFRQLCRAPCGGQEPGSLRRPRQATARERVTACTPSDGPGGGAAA
Mu-type opioid receptor, sequence (P33535 whole entry): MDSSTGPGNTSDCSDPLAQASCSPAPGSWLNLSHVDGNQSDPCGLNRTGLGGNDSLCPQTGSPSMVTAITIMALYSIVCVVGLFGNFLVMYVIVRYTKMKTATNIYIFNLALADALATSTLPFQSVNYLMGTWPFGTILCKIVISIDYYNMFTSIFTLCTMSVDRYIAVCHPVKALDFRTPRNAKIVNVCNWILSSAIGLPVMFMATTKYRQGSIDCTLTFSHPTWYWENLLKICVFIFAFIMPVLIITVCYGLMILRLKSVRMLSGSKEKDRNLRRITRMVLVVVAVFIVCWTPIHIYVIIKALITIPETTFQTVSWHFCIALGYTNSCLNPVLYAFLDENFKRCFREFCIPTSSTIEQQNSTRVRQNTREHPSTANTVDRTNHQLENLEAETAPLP
Kappa-type opioid receptor, sequence (P41144 whole entry): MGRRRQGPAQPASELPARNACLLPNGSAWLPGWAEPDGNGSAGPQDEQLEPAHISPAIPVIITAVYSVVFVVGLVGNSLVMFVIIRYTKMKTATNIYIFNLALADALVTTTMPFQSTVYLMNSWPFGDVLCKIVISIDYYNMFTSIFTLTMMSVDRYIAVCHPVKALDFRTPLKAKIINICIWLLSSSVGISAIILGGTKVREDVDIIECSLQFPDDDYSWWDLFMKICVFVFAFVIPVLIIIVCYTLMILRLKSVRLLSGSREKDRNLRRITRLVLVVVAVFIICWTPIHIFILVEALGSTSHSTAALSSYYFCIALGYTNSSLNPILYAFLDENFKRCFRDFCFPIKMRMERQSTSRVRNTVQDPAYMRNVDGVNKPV

With `CCOC(=O)[C@]1(c2cccc(O)c2)CCCN(C)C1` the Kd [1] was 4000 nM, the AD50 (Mus musculus [2]) was 24 µM/kg and the ED50 (Mus musculus [3]) was over 290 µmol/kg. It also gave a Kd (Mu-type opioid receptor) of 36 nM and a Kd [4] of 2200 nM.

`CCOC(=O)[C@]1(c2cccc(O)c2)CCCN(C)[C@H]1C` gave a Kd [1] of 910 nM, an AD50 (Mus musculus [2]) of 14 µM/kg and an ED50 (Mus musculus [3]) of over 510 µmol/kg. The Kd (Mu-type opioid receptor) was 178 nM and the Kd [4] was 1900 nM.

Work on `C=CCN1CCC[C@](C(=O)OCC)(c2cccc(O)c2)C1` yielded a Kd [1] of 715 nM, an AD50 (Mus musculus [2]) of over 192 µM/kg and an ED50 (Mus musculus [3]) of over 229 µmol/kg. The Kd (Mu-type opioid receptor) was 26 nM and the Kd [4] was 450 nM.

`CCOC(=O)C1(c2ccccc2)CCN(C)CC1` [MEPERIDINE] was tested, and the AD50 (Mus musculus [5]) was “inactive” and the ED50 (Mus musculus [3]) was 25 µmol/kg.

Work on `CCOC(=O)[C@]1(c2cccc(O)c2)CCCN(CC2CC2)[C@H]1C` yielded a Kd [1] of 625 nM, an AD50 (Mus musculus [2]) of 75 µM/kg and an ED50 (Mus musculus [3]) of over 452 µmol/kg. The Kd (Mu-type opioid receptor) was 154 nM and the Kd [4] was 830 nM.

Work on `C=CCN1CCC[C@](C(=O)OCC)(c2cccc(O)c2)[C@@H]1C` yielded a Kd [1] of 770 nM, an AD50 (Mus musculus [2]) of 112 µM/kg and an ED50 (Mus musculus [3]) of over 118 µmol/kg. For the same molecule, the Kd (Mu-type opioid receptor) was 310 nM and the Kd [4] was 830 nM.

In the case of `CCOC(=O)[C@]1(c2cccc(O)c2)CCCN(CC2CC2)C1`, the Kd [1] is reported as 260 nM, the AD50 (Mus musculus [2]) is reported as 19 µM/kg and the ED50 (Mus musculus [3]) is reported as 68 µmol/kg. It also gave a Kd (Mu-type opioid receptor) of 8 nM and a Kd [4] of 120 nM.

For `CCOC(=O)[C@]1(c2cccc(O)c2)CCCN(CCc2ccccc2)[C@H]1C`, the Kd [1] was 170 nM, the AD50 (Mus musculus [2]) was over 198 µM/kg and the ED50 (Mus musculus [3]) was over 198 µmol/kg. It also gave a Kd (Mu-type opioid receptor) of 380 nM and a Kd [4] of 2600 nM.

`C=CCN1CC[C@]23c4c5ccc(O)c4O[C@H]2[C@@H](O)C=C[C@H]3[C@H]1C5` [NALORPHINE] gave an AD50 (Mus musculus [2]) of 2 µM/kg and an ED50 (Mus musculus [3]) of 828 µmol/kg.
